According to the RNAGym collection of RNA variant scans (doi:10.1038/s41586-018-0170-7):

B1: tRNA (parent)
chain: GUUCCGUUGGCGUAAUGGUAACGCGUCUCCCUCCUAAGGAGAAGACUGCGGGUUCGAGUCCCGUACGGAACG

Variants of: B1
Experiment: yeast fitness, log relative to wild type (ln ratio); higher = fitter; tRNA-Arg(CCU), competitive growth, 37 C, 1 M NaCl
How it was run: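 BY4742 cells without the chromosomal tRNA-Arg(CCU) gene carried a combinatorial variant library on a HIS3 centromeric plasmid, from two independent transformations. After 4 generations in SC-HIS at 30 °C, pools spent ~6.5 generations (~26.5 h) in SC-HIS 1M NaCl at 37 °C, giving three outputs per input, and 125 bp paired-end Illumina reads counted the variants. Fitness is the natural log of each genotype's generations over the wild type's, with generations taken as OD-scaled log2 output/input frequency weighted by inverse variance across replicates.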

Variant	yeast fitness (ln)
A43C C66A A70U	-0.0764
U2C G6A C27U C46U A69G A70U	-0.152
G1A C27U C46U C66A A69G A70U	-0.179
G6U C27U A43C A70G	-0.282
U2C C27U C66A A70G C71U	-0.157
G1A U2G G6U C46U C66A A69G A70G C71U	-0.416
G1A A69G A70U	-0.0407
U2G A43C C46U C66U A70U	-0.101
G1A U2C G6A C27U C66U A69G A70U	-0.0942
G1A U2G C27U A43C C46U C66A A69G A70G C71U	-0.269
G1A U2C G6A A43C	-0.0264
G6A A43C C66A A70U C71U	-0.395
G1A U2C A43C C71U	-0.185
G1A U2G C27U A43C C46U C66U C71U	-0.277
G1A G6U C27U C66U A69G C71U	-0.295
G6U C27U C46U C66U A69G A70G	-0.318
G1A U2G C46U A69G A70G	-0.163
G1A G6U C27U A69G A70G C71U	-0.376
G6U C27U A43C C66A C71U	-0.425
G6U A43C C66U A69G A70G	-0.333
G1A U2G C27U A43C C66U A70G	-0.315

Variant	yeast fitness (ln)
G6U C27U A43C C66A A69G A70G C71U	-0.338
U2C G6A C46U C66U A69G C71U	-0.183
G1A G6U C66U A70U C71U	-0.278
G6A C27U A69G A70U	-0.243
G6A C27U A69G A70G	-0.12
U2C G6A C66U A70U C71U	-0.172
G1A U2G G6U A43C C66A A69G A70U C71U	-0.351
G1A U2G G6A A43C C71U	-0.276
G1A U2G G6U C27U A43C C46U C66U A70G C71U	-0.466
G1A U2C G6U C27U A69G A70U C71U	-0.467
G6U C27U A69G A70G C71U	-0.394
U2C G6A C27U C46U C66U C71U	-0.119
U2C G6A C27U C66A A70U C71U	-0.269
U2C G6U A43C C46U C66U A70G C71U	-0.352
G1A U2G G6U C46U C66U A70G C71U	-0.216
G6U C27U A43C C66U A69G A70G C71U	-0.473
G1A U2C G6A A43C C46U C66U A69G A70U	-0.0607
U2G G6U A43C C46U C66U A69G A70U C71U	-0.4
U2C C27U A43C C66U	-0.15
G1A U2G G6U C27U A43C A69G A70G	-0.326
U2G G6U C27U A43C C66U	-0.298

Variant	yeast fitness (ln)
U2G G6U C27U A43C C66A	-0.0341
U2G C27U A43C C46U C66A A70G	-0.16
G1A U2G G6A A43C C46U C66U A70G	-0.181
G1A U2C G6U C27U A43C C66U A69G A70G C71U	-0.117
G6U C46U C66A C71U	-0.00198
G6U A43C C71U	-0.253
G6A C27U A43C C46U C66U	-0.0283
C46U	0.0114
G1A U2G A43C A69G A70G C71U	-0.202
G6U A43C C46U	-0.193
G1A U2G G6A C27U C46U C66A C71U	-0.179
G1A G6A C46U C66U C71U	0.000947
G6A A43C A69G A70U	-0.224
G1A U2G G6U C27U A43C C46U A69G A70U	-0.463
U2G G6A C27U A69G A70U C71U	-0.383
U2G A43C C46U A69G A70G	-0.174
G1A G6A C66U A69G C71U	-0.0291
G6A C46U A70G	-0.226
U2G A43C C46U A69G A70G C71U	-0.12
G1A U2G G6A A43C C46U A70U	-0.165
U2C G6U A43C A70G	-0.188

Variant	yeast fitness (ln)
G1A G6U A43C A70U C71U	-0.303
G1A U2G C27U A43C C46U A69G A70U C71U	-0.399
G6U C46U A69G A70G	-0.158
G1A U2G G6A C27U C46U C66U	-0.258
G1A U2C G6U C27U A70U C71U	-0.287
G1A U2G A43C C46U C66U A69G C71U	-0.404
U2C C27U A43C C46U C66A A70G	-0.0421
U2C G6A C46U A69G A70U C71U	-0.183
G1A U2G C27U A43C C66U A69G A70U	-0.363
G1A U2C G6A C27U C66U A70U	-0.141
A43C C66U C71U	-0.206
U2C C27U C46U C66U A70U	-0.0783
G6A C27U C46U	-0.149
U2G C27U A43C C46U C66U A69G A70U	-0.221
G1A G6U C27U C46U C66U C71U	-0.297
G1A U2G G6U A43C C46U C66A A70U C71U	-0.0885
U2C A43C C46U A69G A70U C71U	-0.307
U2G C46U C66U A69G	-0.119
G6U C27U A43C C46U C66A	-0.0176
G6U C27U C66A A69G A70U C71U	-0.378
U2C G6U A43C C46U C66U A70U	-0.123
